Active and inactive are the calls of the source. The rule behind the calls is not given here.
How the values were obtained:
[1] = test system: HeLa; experiment: Growth inhibition of human HeLa cells after 72 hrs by MTT assay; type: functional
Summary of the method: (§1)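 Adherent cells (2x10^4 cells/cm3) attached overnight, then were exposed to compound for 72 h. Medium was replaced with 5 mg/cm3 MTT, formazan was dissolved in DMSO and absorbance read at 595 nm. Percent growth was taken relative to untreated control minus background. GI50 came from a variable-slope log-inhibitor fit, as mean ± SD of three independent experiments in triplicate.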

[2] = test system: Caco-2; experiment: Growth inhibition of human Caco2 cells after 72 hrs by MTT assay; type: functional; conditions: Caco-2, 72 h; summary of the method: as §1
[3] = test system: Raji; experiment: Growth inhibition of human Raji cells after 72 hrs by MTT assay; type: functional
Summary of the method: (§2)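 Leukemia cells (1x10^5 cells/cm3) were exposed to compound for 72 h, then MTT (5 mg/cm3) was added for 4 h. Formazan was dissolved with 10% SDS in 0.01 mol dm-3 HCl and absorbance read at 595 nm. Percent growth was taken versus untreated control minus background. GI50 came from a variable-slope fit, as mean ± SD of three independent experiments in triplicate.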

[4] = Solubility of the compound in water; type: physicochemical
[5] = Chemical stability in aqueous solution after several weeks; type: physicochemical; conditions: buffer
Summary of the method: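 Aqueous compound solutions were monitored for several weeks by UV-Vis absorbance at 220-900 nm. Linearity with concentration was checked up to 3.5 × 10^-5 mol dm-3, and spectra were recorded at 25–90 °C with reproducibility checked on cooling to 25 °C.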

[6] = test system: K562; experiment: Growth inhibition of human K562 cells after 72 hrs by MTT assay; type: functional; conditions: K562, 72 h; summary of the method: as §2
[7] = Growth inhibition of MDCK1 cells after 72 hrs by MTT assay; set-up: species or system Canis lupus familiaris; conditions: dog; summary of the method: as §1
[8] = Binding affinity to polyA-polyU (unknown origin) assessed as change in melting temperature at 0.3 compound to ds-polynucleotide ratio by spectrophotometric method
Summary of the method: (§3)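 Thermal melting of ct-DNA (sonicated, filtered) or polyA-polyU in Na cacodylate buffer, I = 0.05 mol dm-3, pH 7.0, at given r = [compound]/[polynucleotide]; polynucleotide as phosphate concentration. Tm from maximum of first derivative, checked by tangent method. ΔTm = Tm(complex) − Tm(free nucleic acid), average of at least two measurements, error ±0.5 °C.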

[9] = test system: Calf thymus DNA; experiment: Binding affinity to calf thymus DNA minor groove at 0.1, 0.3, 0.5, 0.7 compound to ds-polynucleotide ratio by CD-spectrophotometric method; type: nucleic-acid assay; conditions: Bos taurus
Summary of the method: (§4)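 Induced CD spectra were recorded in 1 cm quartz cuvettes in Na cacodylate buffer (I = 0.05 mol dm-3, pH 7.0) with ct-DNA or polyA-polyU. Compound was added at r = [compound]/[polynucleotide] = 0.1, 0.3, 0.5 and 0.7. The CD signal was followed as a function of r.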

[10] = Binding affinity to polyA-polyU (unknown origin) assessed as change in melting temperature at 0.1 compound to ds-polynucleotide ratio by spectrophotometric method; summary of the method: as §3
[11] = Induction of polyA-polyU (unknown origin) intercalation at 0.1, 0.3, 0.5, 0.7 compound to ds-polynucleotide ratio by CD-spectrophotometric method; summary of the method: as §4
[12] = test system: Calf thymus DNA; experiment: Binding affinity to calf thymus DNA assessed as change in melting temperature at 0.3 compound to ds-polynucleotide ratio by spectrophotometric method; type: nucleic-acid assay; conditions: Bos taurus; summary of the method: as §3
[13] = test system: Calf thymus DNA; experiment: Binding affinity to calf thymus DNA by UV-vis spectrophotometric method; type: nucleic-acid assay; conditions: Bos taurus
Summary of the method: (§5)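 UV-Vis titration at room temperature in Na cacodylate buffer (I = 0.05 mol dm-3, pH 7.0). Portions of ct-DNA or polyA-polyU were added to a fixed compound concentration until saturation, with dilution correction. Polynucleotide was measured as phosphate. Ks and n were obtained by Scatchard analysis, together with the hypochromic change at the absorption maximum.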

[14] = test system: Calf thymus DNA; experiment: Binding affinity to calf thymus DNA assessed as change in melting temperature at 0.1 compound to ds-polynucleotide ratio by spectrophotometric method; type: nucleic-acid assay; conditions: Bos taurus; summary of the method: as §3
[15] = Binding affinity to polyA-polyU (unknown origin) assessed as hypochromic effect by UV-vis spectrophotometric method; summary of the method: as §5
[16] = Binding affinity to polyA-polyU (unknown origin) assessed as change in melting temperature at 0.5 compound to ds-polynucleotide ratio by spectrophotometric method; summary of the method: as §3
[17] = test system: Calf thymus DNA; experiment: Binding affinity to calf thymus DNA assessed as hypochromic effect by UV-vis spectrophotometric method; type: nucleic-acid assay; conditions: Bos taurus; summary of the method: as §5
[18] = test system: Calf thymus DNA; experiment: Binding affinity to calf thymus DNA assessed as change in melting temperature at 0.5 compound to ds-polynucleotide ratio by spectrophotometric method; type: nucleic-acid assay; conditions: Bos taurus; summary of the method: as §3
[19] = Binding affinity to polyA-polyU (unknown origin) by UV-vis spectrophotometric method; summary of the method: as §5
[20] = test system: Calf thymus DNA; experiment: Disruption of calf thymus DNA helix at 0.1, 0.3, 0.5, 0.7 compound to ds-polynucleotide ratio by CD-spectrophotometric method; type: nucleic-acid assay; conditions: Bos taurus; summary of the method: as §4

GI50 [1] [µM]	GI50 [2] [µM]	GI50 [3] [µM]	solubility [4] [µM]	Stability [5]	GI50 [6] [µM]	ΔTm [8] [°C]	Activity [9]	ΔTm [10] [°C]	Activity [11]	ΔTm [12] [°C]	log Ks [13]	ΔTm [14] [°C]	Activity [15]	ΔTm [16] [°C]	Activity [17] [%]	ΔTm [18] [°C]	log Ks [19]	Activity [20]	SMILES	GI50 at 72 h [7] [µM]
> 100	84.5	96.9	1000	Stable	76.9	–	–	–	–	–	–	–	–	–	–	–	–	–	Cl.Cl.N=C(NC1CCCC1)c1ccc(OCCNc2ccnc3cc(Cl)ccc23)cc1	> 100
57	43.2	46.7	1000	Stable	59.7	0.78	Active	1.64	Active	1.41	5.88	1.07	17.9%	0.25	60.2	2.08	6.05	–	CC(C)CNC(=N)c1ccc2nc(-c3ccc(Oc4ccnc5cc(Cl)ccc45)cc3)[nH]c2c1.Cl.Cl.Cl	53.5
57.7	64	40.8	1000	Stable	48.7	2.18	–	1.18	–	2.67	–	2.65	–	1.49	–	2.73	–	–	Cl.Cl.Clc1ccc2c(Oc3ccc(C4=NCCN4)cc3)ccnc2c1	56.6
60.8	50.7	51.5	1000	Stable	51.9	–	–	–	–	–	–	–	–	–	–	–	–	–	Cl.Cl.Clc1ccc2c(NCCOc3ccc(C4=NCCN4)cc3)ccnc2c1	78.4
51.3	53.3	48.2	1000	Stable	69	1.32	Active	-0.44	Active	1.75	7.87	1.07	26.8%	0.43	60	2.24	5.36	–	CC(C)NC(=N)c1ccc2nc(-c3ccc(Oc4ccnc5cc(Cl)ccc45)cc3)[nH]c2c1.Cl.Cl.Cl	61.8
> 100	> 100	19.6	1000	Stable	17.2	–	Active	–	–	9.05	6.63	5.83	inactive	–	23.7	9.83	inactive	Active	CC(C)NC(=N)c1ccc2nc(-c3ccc(OCCNc4ccnc5cc(Cl)ccc45)cc3)[nH]c2c1.Cl.Cl.Cl	> 100
> 100	36.8	40.6	1000	Stable	27.6	0.78	Active	-0.16	Active	3.2	5.76	1.6	69.7%	1.12	68.5	4.08	–	–	Cl.Cl.Clc1ccc2c(Oc3ccc(-c4nc5ccc(C6=NCCN6)cc5[nH]4)cc3)ccnc2c1	77.1
64.4	34.5	50.5	1000	Stable	21.6	1.98	Active	2.84	Active	3.31	6.96	3.3	15.5%	1.82	25.5	3.89	7.29	–	Cl.Cl.Clc1ccc2c(Oc3ccc(-c4nc5ccc(C6=NCCCN6)cc5[nH]4)cc3)ccnc2c1	67.1
56.6	47.7	51.8	1000	Stable	82.9	-0.36	–	0.36	–	2.28	–	2.01	–	–	–	2.28	–	–	CC(C)NC(=N)c1ccc(Oc2ccnc3cc(Cl)ccc23)cc1.Cl.Cl.Cl	57.7
59.1	57.6	53	1000	Stable	62.5	-0.16	–	0	–	2.17	–	1.76	–	-0.26	–	2.07	–	–	Cl.Cl.N=C(N)c1ccc(Oc2ccnc3cc(Cl)ccc23)cc1	52.8
57	53.3	50.8	1000	Stable	62	1.22	–	1.62	–	1.86	–	2.08	–	1.32	–	1.96	–	–	Cl.Cl.Clc1ccc2c(Oc3ccc(C4=NCCCN4)cc3)ccnc2c1	37.5
> 100	> 100	> 100	1000	Stable	> 100	–	–	–	–	–	–	–	–	–	–	–	–	–	Cl.Cl.Clc1ccc2c(NCCOc3ccc(C4=NCCCN4)cc3)ccnc2c1	> 100
> 100	> 100	29.3	1000	Stable	34.7	–	Active	–	–	8.4	6.72	4.84	inactive	–	17.7	8.4	inactive	Active	Cl.Cl.Cl.N=C(N)c1ccc2nc(-c3ccc(OCCNc4ccnc5cc(Cl)ccc45)cc3)[nH]c2c1	71.6
> 100	> 100	19	1000	Stable	13.3	–	Active	–	–	9.76	6.52	6.33	inactive	–	31	10.8	inactive	Active	Cl.Cl.Cl.Clc1ccc2c(NCCOc3ccc(-c4nc5ccc(C6=NCCCN6)cc5[nH]4)cc3)ccnc2c1	100
74	68.6	58.9	1000	Stable	49.5	–	–	–	–	–	–	–	–	–	–	–	–	–	Cl.Cl.Cl.N=C(N)c1ccc(OCCNc2ccnc3cc(Cl)ccc23)cc1	74.4
> 100	> 100	> 100	1000	Stable	> 100	–	–	–	–	–	–	–	–	–	–	–	–	–	CC(C)NC(=N)c1ccc(OCCNc2ccnc3cc(Cl)ccc23)cc1.Cl.Cl.Cl	> 100
> 100	92.6	86.2	1000	Stable	77.3	–	–	–	–	–	–	–	–	–	–	–	–	–	CC(C)CNC(=N)c1ccc(OCCNc2ccnc3cc(Cl)ccc23)cc1.Cl.Cl.Cl	> 100
